{"source": "ChEMBL document CHEMBL4184148", "about": "(Bioorg Med Chem Lett, 2017)", "key": {"[1]": {"target": "Serine/threonine-protein kinase PAK 4 (Homo sapiens) (UniProt O96013)", "sequence (O96013 whole entry, looked up, the tested form may be a part)": "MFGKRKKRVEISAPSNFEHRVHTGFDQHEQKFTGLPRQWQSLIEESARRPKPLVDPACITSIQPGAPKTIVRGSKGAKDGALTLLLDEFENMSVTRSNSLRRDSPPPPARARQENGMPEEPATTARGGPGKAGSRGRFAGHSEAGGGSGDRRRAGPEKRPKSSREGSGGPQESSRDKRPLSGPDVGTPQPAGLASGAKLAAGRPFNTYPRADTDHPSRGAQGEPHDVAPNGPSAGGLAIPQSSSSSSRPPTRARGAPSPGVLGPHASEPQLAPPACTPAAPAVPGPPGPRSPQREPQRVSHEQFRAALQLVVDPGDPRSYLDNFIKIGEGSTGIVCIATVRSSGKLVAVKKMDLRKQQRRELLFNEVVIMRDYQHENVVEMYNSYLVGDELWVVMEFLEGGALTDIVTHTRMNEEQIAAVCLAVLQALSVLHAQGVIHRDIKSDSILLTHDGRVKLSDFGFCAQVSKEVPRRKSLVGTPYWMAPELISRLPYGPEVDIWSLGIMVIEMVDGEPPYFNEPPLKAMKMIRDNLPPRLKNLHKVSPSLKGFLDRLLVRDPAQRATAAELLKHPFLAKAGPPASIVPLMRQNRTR", "assay": "Binding affinity to wild-type human partial length PAK4 (Q144 to R438 residues) expressed in Escherichia coli BL21 at 1 uM by Kinomescan method relative to control"}, "[2]": {"target": "Casein kinase I isoform alpha-like (Homo sapiens) (UniProt Q8N752)", "assay": "Binding affinity to wild-type human full length CSNK1A1L (M1 to N337 residues) expressed in Escherichia coli BL21 at 1 uM by Kinomescan method relative to control", "how_it_was_run": "(§1)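 Run as one kinome-wide competition binding panel with each compound at a single fixed concentration. Results were plotted as a kinome-wide selectivity map.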"}, "[3]": {"target": "Mast/stem cell growth factor receptor Kit (Homo sapiens) (UniProt P10721)", "assay": "Binding affinity to wild-type human partial length KIT (I571 to D952 residues) expressed in Escherichia coli BL21 at 1 uM by Kinomescan method relative to control"}, "[4]": {"target": "Serine/threonine-protein kinase 32C (Homo sapiens) (UniProt Q86UX6)", "assay": "Binding affinity to wild-type human partial length YANK3 (M68 to G486 residues) expressed in Escherichia coli BL21 at 1 uM by Kinomescan method relative to control"}, "[5]": {"target": "Glycogen synthase kinase-3 beta (Homo sapiens) (UniProt P49841)", "assay": "Binding affinity to wild-type human full length GSK3B (M1 to T433 residues) expressed in HEK293 cells at 1 uM by Kinomescan method relative to control", "type": "cell-based", "how_it_was_run": "as §1"}, "[6]": {"target": "Receptor-interacting serine/threonine-protein kinase 4 (Homo sapiens) (UniProt P57078)", "sequence (P57078 whole entry, the tested form may be a part)": "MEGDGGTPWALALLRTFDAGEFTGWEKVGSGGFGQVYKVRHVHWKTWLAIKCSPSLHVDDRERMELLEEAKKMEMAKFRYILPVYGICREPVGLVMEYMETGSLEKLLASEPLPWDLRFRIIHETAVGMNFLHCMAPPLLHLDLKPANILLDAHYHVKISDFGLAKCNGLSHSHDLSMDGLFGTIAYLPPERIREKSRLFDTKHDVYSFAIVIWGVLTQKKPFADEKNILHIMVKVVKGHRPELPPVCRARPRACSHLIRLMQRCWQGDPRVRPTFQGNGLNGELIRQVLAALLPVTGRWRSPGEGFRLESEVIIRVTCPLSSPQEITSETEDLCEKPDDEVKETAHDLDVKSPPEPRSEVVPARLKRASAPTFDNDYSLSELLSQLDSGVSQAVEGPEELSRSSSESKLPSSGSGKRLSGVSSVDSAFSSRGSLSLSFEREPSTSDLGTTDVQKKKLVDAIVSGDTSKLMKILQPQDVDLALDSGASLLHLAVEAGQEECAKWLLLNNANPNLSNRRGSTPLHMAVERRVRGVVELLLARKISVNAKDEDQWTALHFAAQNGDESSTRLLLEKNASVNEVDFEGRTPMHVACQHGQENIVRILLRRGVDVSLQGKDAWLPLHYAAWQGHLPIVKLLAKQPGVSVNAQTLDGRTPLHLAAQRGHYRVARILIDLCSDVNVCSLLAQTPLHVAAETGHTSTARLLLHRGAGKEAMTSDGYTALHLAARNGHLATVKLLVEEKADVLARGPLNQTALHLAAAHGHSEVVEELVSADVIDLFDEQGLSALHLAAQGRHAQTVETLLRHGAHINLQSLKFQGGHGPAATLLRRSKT", "assay": "Binding affinity to wild-type human partial length RIPK4 (M1 to V303 residues) expressed in HEK293 cells at 1 uM by Kinomescan method relative to control", "type": "cell-based"}, "[7]": {"target": "Serine/threonine-protein kinase N2 (Homo sapiens) (UniProt Q16513)", "assay": "Binding affinity to wild-type human partial length PKN2 (E634 to C984 residues) expressed in Escherichia coli BL21 at 1 uM by Kinomescan method relative to control"}, "[8]": {"target": "cAMP-dependent protein kinase catalytic subunit beta (Homo sapiens) (UniProt P22694)", "assay": "Binding affinity to wild-type human full length PKAC-beta (M1 to F351 residues) expressed in Escherichia coli BL21 at 1 uM by Kinomescan method relative to control", "how_it_was_run": "(§2)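 Kinome-wide competition binding panel run by an outside provider, with each compound tested at a single concentration. Activity is read against the kinase panel.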"}, "[9]": {"target": "Non-receptor tyrosine-protein kinase TYK2 (Homo sapiens) (UniProt P29597)", "assay": "Binding affinity to wild-type human partial length TYK2 JH1 catalytic domain (V877 to C1187 residues) expressed in HEK293 cells at 1 uM by Kinomescan method relative to control", "type": "cell-based"}, "[10]": {"target": "Ribosomal protein S6 kinase alpha-4 (Homo sapiens) (UniProt O75676)", "assay": "Binding affinity to wild-type human partial length C-terminal RPS6KA4 kinase domain 2 (M375 to T705 residues) expressed in HEK293 cells at 1 uM by Kinomescan method relative to control", "type": "cell-based"}, "[11]": {"target": "Protein kinase C delta type (Homo sapiens) (UniProt Q05655)", "assay": "Binding affinity to wild-type human partial length PRKCD (Q328 to D676 residues) expressed in Escherichia coli BL21 at 1 uM by Kinomescan method relative to control"}, "[12]": {"target": "Serine/threonine-protein kinase Sgk1 (Homo sapiens) (UniProt O00141)", "sequence (O00141 whole entry, the tested form may be a part)": "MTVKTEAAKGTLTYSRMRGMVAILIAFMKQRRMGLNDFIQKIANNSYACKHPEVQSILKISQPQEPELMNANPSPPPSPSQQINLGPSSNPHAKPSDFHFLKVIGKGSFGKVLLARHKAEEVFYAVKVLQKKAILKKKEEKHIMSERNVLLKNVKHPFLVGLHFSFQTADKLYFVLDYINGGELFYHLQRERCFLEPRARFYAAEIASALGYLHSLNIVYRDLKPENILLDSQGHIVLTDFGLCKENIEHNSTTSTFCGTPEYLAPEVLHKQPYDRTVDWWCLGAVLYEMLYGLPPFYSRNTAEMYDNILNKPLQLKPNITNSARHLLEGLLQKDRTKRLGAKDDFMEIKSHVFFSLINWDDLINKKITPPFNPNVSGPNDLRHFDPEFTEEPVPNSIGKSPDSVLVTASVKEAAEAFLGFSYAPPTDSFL", "assay": "Binding affinity to wild-type human partial length SGK (I60 to L431 residues) expressed in HEK293 cells at 1 uM by Kinomescan method relative to control", "type": "cell-based"}, "[13]": {"target": "High affinity nerve growth factor receptor (Homo sapiens) (UniProt P04629)", "assay": "Binding affinity to wild-type human partial length TRKA (G475 to G790 residues) expressed in HEK293 cells at 1 uM by Kinomescan method relative to control", "type": "cell-based"}, "[14]": {"test_system": "Epidermal growth factor receptor (Homo sapiens), P00533 [L858R,T790M]", "assay": "Binding affinity to human partial length EGFR L858R/T790M double mutant (R669 to V1011 residues) expressed in HEK293 cells at 1 uM by Kinomescan method relative to control", "type": "cell-based"}, "[15]": {"test_system": "Phosphatidylinositol 4,5-bisphosphate 3-kinase catalytic subunit alpha isoform (Homo sapiens), P42336 [E545K]", "sequence (P42336 whole entry E545K, the tested form may be a part, canonical isoform)": "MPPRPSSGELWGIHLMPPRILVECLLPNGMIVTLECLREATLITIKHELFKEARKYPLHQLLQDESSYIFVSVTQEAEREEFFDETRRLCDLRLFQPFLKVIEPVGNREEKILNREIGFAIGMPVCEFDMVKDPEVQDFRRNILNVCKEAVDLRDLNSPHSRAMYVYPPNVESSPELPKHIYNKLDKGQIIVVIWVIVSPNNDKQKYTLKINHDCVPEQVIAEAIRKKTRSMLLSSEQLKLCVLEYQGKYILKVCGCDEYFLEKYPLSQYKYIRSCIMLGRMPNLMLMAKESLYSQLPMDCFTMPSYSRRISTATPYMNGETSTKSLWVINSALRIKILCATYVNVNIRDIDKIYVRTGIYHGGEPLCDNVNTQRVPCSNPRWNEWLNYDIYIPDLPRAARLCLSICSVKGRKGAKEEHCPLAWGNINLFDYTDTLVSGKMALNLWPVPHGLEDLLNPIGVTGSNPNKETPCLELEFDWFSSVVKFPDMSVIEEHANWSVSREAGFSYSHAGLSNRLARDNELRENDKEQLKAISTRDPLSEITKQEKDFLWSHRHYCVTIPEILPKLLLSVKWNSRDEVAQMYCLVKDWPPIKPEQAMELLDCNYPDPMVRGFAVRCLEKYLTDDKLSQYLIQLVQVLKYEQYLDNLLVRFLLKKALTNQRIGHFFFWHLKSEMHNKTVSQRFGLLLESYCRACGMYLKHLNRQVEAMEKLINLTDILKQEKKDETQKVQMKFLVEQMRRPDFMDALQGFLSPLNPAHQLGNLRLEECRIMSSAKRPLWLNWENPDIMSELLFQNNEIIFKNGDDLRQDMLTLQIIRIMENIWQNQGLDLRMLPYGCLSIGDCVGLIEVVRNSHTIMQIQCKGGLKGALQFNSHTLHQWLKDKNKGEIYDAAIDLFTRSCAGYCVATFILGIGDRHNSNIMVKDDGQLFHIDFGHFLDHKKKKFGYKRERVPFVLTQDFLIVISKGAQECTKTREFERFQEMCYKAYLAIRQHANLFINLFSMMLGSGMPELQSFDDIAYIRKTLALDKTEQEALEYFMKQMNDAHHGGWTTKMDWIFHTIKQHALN", "assay": "Binding affinity to human partial length PIK3CA E545K mutant (R108 to N1068 residues) expressed in HEK293 cells at 1 uM by Kinomescan method relative to control", "type": "cell-based"}, "[16]": {"test_system": "Receptor-type tyrosine-protein kinase FLT3 (Homo sapiens), P36888 [UNDEFINED MUTATION]", "assay": "Binding affinity to human partial length FLT3 ITD mutant expressed in Escherichia coli BL21 at 1 uM by Kinomescan method relative to control"}, "[17]": {"target": "Phosphorylase b kinase gamma catalytic chain, skeletal muscle/heart isoform (Homo sapiens) (UniProt Q16816)", "assay": "Binding affinity to wild-type human full length PHKG1 (M1 to Y387 residues) expressed in Escherichia coli BL21 at 1 uM by Kinomescan method relative to control", "how_it_was_run": "as §2"}, "[18]": {"target": "Tyrosine-protein kinase Fgr (Homo sapiens) (UniProt P09769)", "assay": "Binding affinity to wild-type human partial length FGR (L233 to T529 residues) expressed in Escherichia coli BL21 at 1 uM by Kinomescan method relative to control"}, "[19]": {"test_system": "Tyrosine-protein kinase ABL1 (Homo sapiens), P00519 [F317I]", "assay": "Binding affinity to human phosphorylated ABL1 F317I mutant (S229 to K512 residues) expressed in HEK293 cells at 1 uM by Kinomescan method relative to control", "type": "cell-based"}, "[20]": {"target": "G protein-coupled receptor kinase 4 (Homo sapiens) (UniProt P32298)", "sequence (P32298 whole entry, looked up, the tested form may be a part)": "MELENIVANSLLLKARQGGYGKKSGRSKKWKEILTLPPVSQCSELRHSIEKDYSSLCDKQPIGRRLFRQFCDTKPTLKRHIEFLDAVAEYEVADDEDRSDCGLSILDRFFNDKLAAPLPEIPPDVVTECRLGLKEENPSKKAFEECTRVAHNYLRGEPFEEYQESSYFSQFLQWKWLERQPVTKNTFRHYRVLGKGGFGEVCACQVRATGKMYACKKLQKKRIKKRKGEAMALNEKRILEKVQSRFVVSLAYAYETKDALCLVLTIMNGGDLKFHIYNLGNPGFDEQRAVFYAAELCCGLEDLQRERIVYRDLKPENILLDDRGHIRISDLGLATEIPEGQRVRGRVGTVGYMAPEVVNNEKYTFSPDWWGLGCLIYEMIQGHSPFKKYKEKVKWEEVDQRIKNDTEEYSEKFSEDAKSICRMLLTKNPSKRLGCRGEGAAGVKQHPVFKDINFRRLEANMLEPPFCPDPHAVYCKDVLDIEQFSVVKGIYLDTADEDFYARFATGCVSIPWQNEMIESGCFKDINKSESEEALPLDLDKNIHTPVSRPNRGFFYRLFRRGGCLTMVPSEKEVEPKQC", "assay": "Binding affinity to wild-type human full length GRK4 (M1 to C578 residues) expressed in Escherichia coli BL21 at 1 uM by Kinomescan method relative to control", "how_it_was_run": "as §1"}, "[21]": {"target": "Mitogen-activated protein kinase kinase kinase kinase 3 (Homo sapiens) (UniProt Q8IVH8)", "assay": "Binding affinity to wild-type human partial length MAP4K3 (M1 to D301 residues) expressed in Escherichia coli BL21 at 1 uM by Kinomescan method relative to control"}, "[22]": {"target": "Serine/threonine-protein kinase WNK2 (Homo sapiens) (UniProt Q9Y3S1)", "assay": "Binding affinity to wild-type human partial length WNK2 (V47 to D482 residues) expressed in HEK293 cells at 1 uM by Kinomescan method relative to control", "type": "cell-based"}, "[23]": {"test_system": "Phosphatidylinositol 4,5-bisphosphate 3-kinase catalytic subunit alpha isoform (Homo sapiens), P42336 [H1047Y]", "sequence (P42336 whole entry H1047Y, the tested form may be a part, canonical isoform)": "as the sequence (P42336 whole entry E545K, the tested form may be a part, canonical isoform) above, with K545E, H1047Y counted along it", "assay": "Binding affinity to human partial length PIK3CA H1047Y mutant (R108 to N1068 residues) expressed in HEK293 cells at 1 uM by Kinomescan method relative to control", "type": "cell-based"}, "[24]": {"target": "Aurora kinase C (Homo sapiens) (UniProt Q9UQB9)", "sequence (Q9UQB9 whole entry, the tested form may be a part)": "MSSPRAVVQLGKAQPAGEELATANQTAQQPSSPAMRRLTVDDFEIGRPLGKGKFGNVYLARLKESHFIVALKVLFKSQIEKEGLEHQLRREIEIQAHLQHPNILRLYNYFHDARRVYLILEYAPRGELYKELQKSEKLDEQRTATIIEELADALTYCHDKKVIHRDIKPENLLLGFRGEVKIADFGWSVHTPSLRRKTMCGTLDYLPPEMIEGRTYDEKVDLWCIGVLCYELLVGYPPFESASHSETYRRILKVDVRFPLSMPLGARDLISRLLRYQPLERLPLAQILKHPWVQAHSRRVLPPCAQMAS", "assay": "Binding affinity to wild-type human full length AURKC (M1 to S275 residues) expressed in Escherichia coli BL21 at 1 uM by Kinomescan method relative to control"}, "[25]": {"target": "Phosphatidylinositol 4,5-bisphosphate 3-kinase catalytic subunit gamma isoform (Homo sapiens) (UniProt P48736)", "sequence (P48736 whole entry, looked up, the tested form may be a part, canonical isoform)": "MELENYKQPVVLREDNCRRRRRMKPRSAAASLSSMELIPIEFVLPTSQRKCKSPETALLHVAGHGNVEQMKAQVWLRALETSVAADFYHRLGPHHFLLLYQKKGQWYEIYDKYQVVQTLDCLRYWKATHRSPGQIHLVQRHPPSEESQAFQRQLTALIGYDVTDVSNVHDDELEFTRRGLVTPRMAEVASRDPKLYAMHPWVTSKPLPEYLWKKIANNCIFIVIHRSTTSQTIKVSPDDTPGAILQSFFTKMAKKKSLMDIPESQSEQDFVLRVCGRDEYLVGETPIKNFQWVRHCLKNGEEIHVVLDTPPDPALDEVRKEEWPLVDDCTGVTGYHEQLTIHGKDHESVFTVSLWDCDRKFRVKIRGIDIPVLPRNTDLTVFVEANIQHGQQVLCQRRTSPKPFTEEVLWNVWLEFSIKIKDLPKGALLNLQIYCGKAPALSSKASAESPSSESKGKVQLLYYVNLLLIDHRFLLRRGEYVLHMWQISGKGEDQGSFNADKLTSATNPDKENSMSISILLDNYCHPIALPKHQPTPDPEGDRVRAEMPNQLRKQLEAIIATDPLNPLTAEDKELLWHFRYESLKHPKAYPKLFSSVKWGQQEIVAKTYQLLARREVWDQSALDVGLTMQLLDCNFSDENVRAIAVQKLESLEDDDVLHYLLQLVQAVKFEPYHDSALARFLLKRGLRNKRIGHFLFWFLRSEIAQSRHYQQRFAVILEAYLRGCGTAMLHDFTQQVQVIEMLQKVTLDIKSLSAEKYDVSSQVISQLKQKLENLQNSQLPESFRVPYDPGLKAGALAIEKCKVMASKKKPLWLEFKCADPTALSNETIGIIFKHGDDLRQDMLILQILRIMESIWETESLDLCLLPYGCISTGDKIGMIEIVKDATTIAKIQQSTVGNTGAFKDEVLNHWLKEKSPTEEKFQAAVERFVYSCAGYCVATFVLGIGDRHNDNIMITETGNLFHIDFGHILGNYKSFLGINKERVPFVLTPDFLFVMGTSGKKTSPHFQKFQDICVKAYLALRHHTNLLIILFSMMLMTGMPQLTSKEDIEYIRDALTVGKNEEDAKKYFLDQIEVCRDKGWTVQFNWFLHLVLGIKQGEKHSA", "assay": "Binding affinity to wild-type human partial length PIK3CG (S144 to A1102 residues) expressed in HEK293 cells at 1 uM by Kinomescan method relative to control", "type": "cell-based"}}}
{"smiles": "C=CC(=O)Nc1ccc(C(=O)Nc2ccc(Nc3ncc4c(n3)N(C)c3ccc(C)cc3C(=O)N4C)cc2)cc1", "values": [{"measurement": "Activity", "setting": "[1]", "value": 97, "unit": "%"}, {"measurement": "Activity", "setting": "[2]", "value": 95, "unit": "%"}, {"measurement": "Activity", "setting": "[3]", "value": 98, "unit": "%"}, {"measurement": "Activity", "setting": "[4]", "value": 100, "unit": "%"}, {"measurement": "Activity", "setting": "[5]", "value": 92, "unit": "%"}, {"measurement": "Activity", "setting": "[6]", "value": 91, "unit": "%"}, {"measurement": "Activity", "setting": "[7]", "value": 75, "unit": "%"}, {"measurement": "Activity", "setting": "[8]", "value": 100, "unit": "%"}, {"measurement": "Activity", "setting": "[9]", "value": 73, "unit": "%"}, {"measurement": "Activity", "setting": "[10]", "value": 96, "unit": "%"}, {"measurement": "Activity", "setting": "[11]", "value": 97, "unit": "%"}, {"measurement": "Activity", "setting": "[12]", "value": 100, "unit": "%"}, {"measurement": "Activity", "setting": "[13]", "value": 79, "unit": "%"}, {"measurement": "Activity", "setting": "[14]", "value": 100, "unit": "%"}, {"measurement": "Activity", "setting": "[15]", "value": 72, "unit": "%"}, {"measurement": "Activity", "setting": "[16]", "value": 83, "unit": "%"}, {"measurement": "Activity", "setting": "[17]", "value": 99, "unit": "%"}, {"measurement": "Activity", "setting": "[18]", "value": 93, "unit": "%"}, {"measurement": "Activity", "setting": "[19]", "value": 100, "unit": "%"}, {"measurement": "Activity", "setting": "[20]", "value": 97, "unit": "%"}, {"measurement": "Activity", "setting": "[21]", "value": 97, "unit": "%"}, {"measurement": "Activity", "setting": "[22]", "value": 86, "unit": "%"}, {"measurement": "Activity", "setting": "[23]", "value": 62, "unit": "%"}, {"measurement": "Activity", "setting": "[24]", "value": 49, "unit": "%"}, {"measurement": "Activity", "setting": "[25]", "value": 24, "unit": "%"}]}
{"smiles": "CCC(=O)Nc1ccc(C(=O)Nc2ccc(Nc3ncc4c(n3)N(C)c3ccc(C)cc3C(=O)N4C)cc2)cc1", "values": [{"measurement": "Activity", "setting": "[1]", "value": 98, "unit": "%"}, {"measurement": "Activity", "setting": "[2]", "value": 97, "unit": "%"}, {"measurement": "Activity", "setting": "[3]", "value": 84, "unit": "%"}, {"measurement": "Activity", "setting": "[4]", "value": 100, "unit": "%"}, {"measurement": "Activity", "setting": "[5]", "value": 82, "unit": "%"}, {"measurement": "Activity", "setting": "[6]", "value": 86, "unit": "%"}, {"measurement": "Activity", "setting": "[7]", "value": 100, "unit": "%"}, {"measurement": "Activity", "setting": "[8]", "value": 100, "unit": "%"}, {"measurement": "Activity", "setting": "[9]", "value": 58, "unit": "%"}, {"measurement": "Activity", "setting": "[10]", "value": 51, "unit": "%"}, {"measurement": "Activity", "setting": "[11]", "value": 84, "unit": "%"}, {"measurement": "Activity", "setting": "[12]", "value": 79, "unit": "%"}, {"measurement": "Activity", "setting": "[13]", "value": 78, "unit": "%"}, {"measurement": "Activity", "setting": "[14]", "value": 96, "unit": "%"}, {"measurement": "Activity", "setting": "[15]", "value": 76, "unit": "%"}, {"measurement": "Activity", "setting": "[16]", "value": 94, "unit": "%"}, {"measurement": "Activity", "setting": "[17]", "value": 88, "unit": "%"}, {"measurement": "Activity", "setting": "[18]", "value": 96, "unit": "%"}, {"measurement": "Activity", "setting": "[19]", "value": 63, "unit": "%"}, {"measurement": "Activity", "setting": "[20]", "value": 100, "unit": "%"}, {"measurement": "Activity", "setting": "[21]", "value": 79, "unit": "%"}, {"measurement": "Activity", "setting": "[22]", "value": 94, "unit": "%"}, {"measurement": "Activity", "setting": "[23]", "value": 72, "unit": "%"}, {"measurement": "Activity", "setting": "[24]", "value": 1.3, "unit": "%"}, {"measurement": "Activity", "setting": "[25]", "value": 20, "unit": "%"}]}
